Reference: ChEMBL document CHEMBL4004789, “Isochromans and Related Constituents from the Endophytic Fungus Annulohypoxylon truncatum of Zizania caduciflora and Their Anti-Inflammatory Effects” (J Nat Prod, 2017)
The source made the active and inactive calls. The calls are words filed in the database; no cut-off is given here.

Experiments:
[1] = Anti-inflammatory activity in C57BL/6 mouse BMDC assessed as inhibition of LPS-induced IL-6 production pretreated for 1 hr followed by LPS-stimulation after 18 hrs by ELISA; type: functional, cell-based
Procedure, shortened: (§1)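 BMDCs came from wild-type C57BL/6 bone marrow, cultured 6 days with GM-CSF-containing J558L supernatant in RPMI 1640 with 10% FBS; loosely adherent cells were used. Cells were plated at 1 × 10⁵/well and pretreated 1 h with compound at 2, 5, 10, 25 and 50 μM. Stimulation was 10 ng/mL S. minnesota LPS. Murine cytokine in 18 h supernatants was measured by ELISA. Mean + SD, ≥3 independent experiments in triplicate.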

[2] = Anti-inflammatory activity in C57BL/6 mouse BMDC assessed as inhibition of LPS-induced TNFalpha production pretreated for 1 hr followed by LPS-stimulation after 18 hrs by ELISA; type: functional, cell-based; procedure, shortened: as §1
[3] = Anti-inflammatory activity in C57BL/6 mouse BMDC assessed as inhibition of LPS-induced IL12 p40 production pretreated for 1 hr followed by LPS-stimulation after 18 hrs by ELISA; type: functional, cell-based; procedure, shortened: as §1
[4] = Cytotoxicity against C57BL/6 mouse BMDC at 50 uM after 24 hrs by CCK8 assay; type: cell-based
Procedure, shortened: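 GM-CSF-derived C57BL/6 BMDCs were seeded at ~1 × 10⁴ cells/well and cultured overnight. Compound was added across a dose series for 24 h. CCK-8 reagent was then added for 1 h, and absorbance at 450 nm was read as viable cell number. Triplicate wells.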

BMDC [5] = assay: Anti-inflammatory activity in C57BL/6 mouse BMDC assessed as inhibition of LPS-induced TNFalpha production at 50 uM pretreated for 1 hr followed by LPS-stimulation after 18 hrs by ELISA; type: functional, cell-based
Procedure, shortened: (§2)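 Wild-type C57BL/6 mouse bone marrow cells were grown 6 days in RPMI 1640 with 10% FBS, 50 μM β-ME, 2 mM glutamine and 3% J558L supernatant (GM-CSF). Non-adherent DCs were plated at 1 × 10⁵/well and given compound at 50 μM for 1 h. They were then stimulated with 10 ng/mL Salmonella minnesota LPS. Supernatant cytokine was measured by ELISA at 18 h. Mean + SD, ≥3 independent experiments in triplicate.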

BMDC [6] = assay: Anti-inflammatory activity in C57BL/6 mouse BMDC assessed as inhibition of LPS-induced IL12 p40 production at 50 uM pretreated for 1 hr followed by LPS-stimulation after 18 hrs by ELISA; type: functional, cell-based; procedure, shortened: as §2
BMDC [7] = assay: Anti-inflammatory activity in C57BL/6 mouse BMDC assessed as inhibition of LPS-induced IL-6 production at 50 uM pretreated for 1 hr followed by LPS-stimulation after 18 hrs by ELISA; type: functional, cell-based; procedure, shortened: as §2

| SMILES | IC50 [1] [µM] | IC50 [2] [µM] | IC50 [3] [µM] | Activity [4] | inhibition (BMDC [5]) | inhibition (BMDC [6]) | inhibition (BMDC [7]) |
| --- | --- | --- | --- | --- | --- | --- | --- |
| COc1c(O)cc2c(c1O)CO[C@H](C)C2 | > 100 | > 100 | > 100 | Non-Toxic | – | – | – |
| Cc1ccc2c(c1O)C(=O)O[C@H](C)C2 | > 100 | > 100 | > 100 | Non-Toxic | – | – | – |
| C[S+]([O-])c1ccc(-c2nc(-c3ccc(F)cc3)c(-c3ccncc3)[nH]2)cc1 (stereo not drawn) [SB-203580] | 3.5 | 7.2 | 5 | – | – | – | – |
| C[C@@H]1Cc2cc(O)cc(O)c2CO1 | > 100 | > 100 | > 100 | Non-Toxic | – | – | – |

More lines, main results first:

| IC50 [1] [µM] | IC50 [2] [µM] | IC50 [3] [µM] | SMILES | Activity [4] | inhibition (BMDC [5]) | inhibition (BMDC [6]) | inhibition (BMDC [7]) |
| --- | --- | --- | --- | --- | --- | --- | --- |
| > 100 | > 100 | > 100 | COc1cc2c(c(O)c1OC)CO[C@H](C)[C@H]2O | Non-Toxic | – | – | – |
| > 100 | > 100 | > 100 | COc1c2c(cc(O)c1O[C@H]1O[C@H](CO)[C@@H](O)[C@H]1O)C[C@@H](C)OC2 | Non-Toxic | – | – | – |
| > 100 | > 100 | > 100 | COc1cc2c(c(O)c1O)CO[C@H](C)[C@H]2O | Non-Toxic | – | – | – |
| > 100 | > 100 | > 100 | COc1cc2c(c(O)c1OC)CO[C@H](C)C2 | Non-Toxic | – | – | – |
| 5.3 | 37.6 | 19.4 | C[C@@H]1CC2=C(CO1)C(=O)[C@](C)(O)[C@@H](O)C2 | Non-Toxic | Active | Active | Active |
